From ChEMBL document CHEMBL1157912, “Impact of nature and length of linker incorporated in agonists on toll-like receptor 9-mediated immune responses” (J Med Chem, 2010)

Key:
[1] = biological target: T1, Toll-like receptor 9 (Mus musculus) (UniProt Q9EQU3); assay: Activation of mouse TLR9 expressed in HEK293 cells assessed as induction of NF-kappaB activity after 18 hrs by SEAP assay; type: cell-based
T1 sequence (whole entry): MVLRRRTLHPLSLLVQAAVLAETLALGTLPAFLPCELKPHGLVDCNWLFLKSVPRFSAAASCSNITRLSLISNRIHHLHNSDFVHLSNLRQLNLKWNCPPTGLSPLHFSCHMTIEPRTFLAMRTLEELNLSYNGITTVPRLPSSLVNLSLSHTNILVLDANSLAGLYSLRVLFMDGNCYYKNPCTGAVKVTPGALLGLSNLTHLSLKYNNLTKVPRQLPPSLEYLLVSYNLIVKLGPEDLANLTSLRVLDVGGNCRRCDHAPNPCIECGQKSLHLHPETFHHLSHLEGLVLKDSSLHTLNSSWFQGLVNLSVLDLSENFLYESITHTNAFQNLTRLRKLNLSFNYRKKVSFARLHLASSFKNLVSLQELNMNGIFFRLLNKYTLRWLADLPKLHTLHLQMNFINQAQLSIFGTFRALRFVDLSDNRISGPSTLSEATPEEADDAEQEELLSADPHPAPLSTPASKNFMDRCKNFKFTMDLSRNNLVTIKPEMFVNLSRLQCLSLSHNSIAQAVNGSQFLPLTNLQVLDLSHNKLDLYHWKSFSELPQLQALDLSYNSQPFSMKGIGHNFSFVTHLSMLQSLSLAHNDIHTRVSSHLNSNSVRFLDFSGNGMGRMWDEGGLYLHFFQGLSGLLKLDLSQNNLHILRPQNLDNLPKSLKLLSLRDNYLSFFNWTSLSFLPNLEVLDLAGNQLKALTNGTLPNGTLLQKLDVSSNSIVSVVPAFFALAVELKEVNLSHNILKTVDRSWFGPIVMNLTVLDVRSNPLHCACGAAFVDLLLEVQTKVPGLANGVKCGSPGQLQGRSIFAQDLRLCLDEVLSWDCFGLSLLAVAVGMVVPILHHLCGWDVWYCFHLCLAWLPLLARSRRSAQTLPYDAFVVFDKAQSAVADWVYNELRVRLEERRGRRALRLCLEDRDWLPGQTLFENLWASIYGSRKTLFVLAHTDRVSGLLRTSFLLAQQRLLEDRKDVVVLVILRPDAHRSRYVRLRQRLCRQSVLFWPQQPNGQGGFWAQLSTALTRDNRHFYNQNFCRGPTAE
Summary of the method: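 HEK293 cells stably expressing mouse TLR9 were grown in DMEM with 10% heat-inactivated FBS. At 80% confluence they were transiently transfected with a SEAP reporter plasmid (100 ng/well, lipofectamine) for 6 h. Medium was then replaced and agonists were added for 18 h. Supernatant SEAP was read with QuantiBlue substrate at 620-645 nm. Results are expressed as fold NF-κB activity over PBS control.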

[2] = biological target: T1, Toll-like receptor 9 (Mus musculus); assay: Induction of TLR9-mediated IL6 production in C57BL/6 mouse spleen cells after 24 hrs by ELISA; type: cell-based
Summary of the method: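 C57BL/6 mouse spleen cells were cultured with agonists at 0.1, 0.3, 1, 3 and 10 μg/mL for 24 h. Secreted IL-12 and IL-6 in the supernatants were measured by ELISA. Values are averages of triplicate wells from one representative of at least two independent experiments.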

[3] = biological target: T2, Toll-like receptor 9 (Homo sapiens) (UniProt Q9NR96); assay: Induction of TLR9-mediated immune stimulation in human PBMC assessed as IL6 production at 2 ug/ml after 24 hrs by luminex multiplex assay (RVb = 0.01 ng/ml)
T2 sequence (whole entry): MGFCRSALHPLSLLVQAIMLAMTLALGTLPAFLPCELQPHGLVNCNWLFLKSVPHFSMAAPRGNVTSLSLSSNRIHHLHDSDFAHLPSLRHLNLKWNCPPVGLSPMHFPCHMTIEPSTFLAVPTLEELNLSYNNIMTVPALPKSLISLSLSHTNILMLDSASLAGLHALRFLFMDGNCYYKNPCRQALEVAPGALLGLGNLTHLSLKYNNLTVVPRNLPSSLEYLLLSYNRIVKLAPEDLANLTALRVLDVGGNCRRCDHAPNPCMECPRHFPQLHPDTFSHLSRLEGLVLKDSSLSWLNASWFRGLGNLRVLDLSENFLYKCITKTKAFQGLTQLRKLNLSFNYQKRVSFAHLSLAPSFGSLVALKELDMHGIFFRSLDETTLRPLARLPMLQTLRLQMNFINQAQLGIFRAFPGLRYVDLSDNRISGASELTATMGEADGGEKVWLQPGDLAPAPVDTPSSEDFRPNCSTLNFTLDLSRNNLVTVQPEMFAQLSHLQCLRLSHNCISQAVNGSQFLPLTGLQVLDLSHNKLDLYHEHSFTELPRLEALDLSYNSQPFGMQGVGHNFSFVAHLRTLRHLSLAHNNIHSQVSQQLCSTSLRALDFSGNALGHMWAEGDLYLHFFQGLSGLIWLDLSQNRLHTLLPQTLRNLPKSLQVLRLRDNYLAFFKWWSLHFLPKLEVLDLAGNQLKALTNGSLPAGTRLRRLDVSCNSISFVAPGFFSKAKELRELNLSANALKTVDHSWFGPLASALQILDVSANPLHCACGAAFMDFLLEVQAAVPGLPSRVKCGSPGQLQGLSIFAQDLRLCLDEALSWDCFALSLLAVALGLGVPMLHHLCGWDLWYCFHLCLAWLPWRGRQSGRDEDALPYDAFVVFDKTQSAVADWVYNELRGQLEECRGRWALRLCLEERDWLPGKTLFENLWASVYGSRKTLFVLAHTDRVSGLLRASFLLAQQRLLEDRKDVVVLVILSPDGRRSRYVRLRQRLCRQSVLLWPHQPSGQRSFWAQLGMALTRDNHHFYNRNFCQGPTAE

[4] = biological target: T2, Toll-like receptor 9 (Homo sapiens); assay: Induction of TLR9-mediated immune stimulation in human PBMC assessed as IL6 production at 10 ug/ml after 24 hrs by luminex multiplex assay (RVb = 0.01 ng/ml)
[5] = biological target: T2, Toll-like receptor 9 (Homo sapiens); assay: Induction of TLR9-mediated immune stimulation in human PBMC assessed as MIP1alpha production at 10 ug/ml after 24 hrs by luminex multiplex assay (RVb = 0.01 ng/ml)
[6] = biological target: T2, Toll-like receptor 9 (Homo sapiens); assay: Induction of TLR9-mediated immune stimulation in human PBMC assessed as MIP1beta production at 2 ug/ml after 24 hrs by luminex multiplex assay (RVb = 0.03 +/- 0.02 ng/ml)
[7] = biological target: T2, Toll-like receptor 9 (Homo sapiens); assay: Induction of TLR9-mediated immune stimulation in human PBMC assessed as MIP1beta production at 10 ug/ml after 24 hrs by luminex multiplex assay (RVb = 0.03 +/- 0.02 ng/ml)
[8] = biological target: T2, Toll-like receptor 9 (Homo sapiens); assay: Induction of TLR9-mediated immune stimulation in human PBMC assessed as RANTES production at 2 ug/ml after 24 hrs by luminex multiplex assay (RVb = 0.05 +/- 0.04 ng/ml)
[9] = biological target: T2, Toll-like receptor 9 (Homo sapiens); assay: Induction of TLR9-mediated immune stimulation in human PBMC assessed as MCP1 production at 2 ug/ml after 24 hrs by luminex multiplex assay (RVb = 0.08 +/- 0.02 ng/ml)

SMILES | Activity [1] | Activity [2] | Activity [3] | Activity [4] | Activity [5] | Activity [6] | Activity [7] | Activity [8] | Activity [9]
Cc1cn([C@H]2C[C@H](OCC[C@H](O)COP(=O)(S)O[C@H]3C[C@H](n4cc(C)c(=O)[nH]c4=O)O[C@@H]3COP(=O)(S)O[C@H]3[C@@H](O)[C@H](n4ccc(N)nc4=O)O[C@@H]3COP(=O)(S)O[C@H]3C[C@H](n4cc(C)c(=O)[nH]c4=O)O[C@@H]3COP(=O)(S)O[C@H]3C[C@H](n4cc(C)c(=O)[nH]c4=O)O[C@@H]3COP(=O)(S)O[C@H]3C[C@H](n4ccc5c(=O)[nH]c(N)nc54)O[C@@H]3COP(=O)(S)O[C@H]3[C@@H](O)[C@H](n4ccc(N)nc4=O)O[C@@H]3COP(=O)(S)O[C@H]3C[C@H](n4cc(C)c(=O)[nH]c4=O)O[C@@H]3COP(=O)(S)O[C@H]3[C@@H](O)[C@H](n4cnc5c(=O)[nH]c(N)nc54)O[C@@H]3COP(=O)(S)O[C@H]3C[C@H](n4cc(C)c(=O)[nH]c4=O)O[C@@H]3COP(=O)(S)O[C@H]3[C@@H](O)[C@H](n4ccc(N)nc4=O)O[C@@H]3COP(=O)(S)O[C@H]3C[C@H](n4cc(C)c(=O)[nH]c4=O)O[C@@H]3CO)[C@@H](COP(=O)(S)O[C@H]3[C@@H](O)[C@H](n4ccc(N)nc4=O)O[C@@H]3COP(=O)(S)O[C@H]3C[C@H](n4cc(C)c(=O)[nH]c4=O)O[C@@H]3COP(=O)(S)O[C@H]3C[C@H](n4cc(C)c(=O)[nH]c4=O)O[C@@H]3COP(=O)(S)O[C@H]3C[C@H](n4ccc5c(=O)[nH]c(N)nc54)O[C@@H]3COP(=O)(S)O[C@H]3[C@@H](O)[C@H](n4ccc(N)nc4=O)O[C@@H]3COP(=O)(S)O[C@H]3C[C@H](n4cc(C)c(=O)[nH]c4=O)O[C@@H]3COP(=O)(S)O[C@H]3[C@@H](O)[C@H](n4cnc5c(=O)[nH]c(N)nc54)O[C@@H]3COP(=O)(S)O[C@H]3C[C@H](n4cc(C)c(=O)[nH]c4=O)O[C@@H]3COP(=O)(S)O[C@H]3[C@@H](O)[C@H](n4ccc(N)nc4=O)O[C@@H]3COP(=O)(S)O[C@H]3C[C@H](n4cc(C)c(=O)[nH]c4=O)O[C@@H]3CO)O2)c(=O)[nH]c1=O (stereo partly drawn) | Dose-dependent effect | Dose-dependent effect | 0.54 ng/mL | 0.73 ng/mL | 0.32 ng/mL | 0.81 ng/mL | 1.76 ng/mL | 0.69 ng/mL | 13.2 ng/mL
Cc1cn([C@H]2C[C@H](OCCOCCOCCOCCOCCOCCOP(=O)(S)O[C@H]3C[C@H](n4cc(C)c(=O)[nH]c4=O)O[C@@H]3COP(=O)(S)O[C@H]3[C@@H](O)[C@H](n4ccc(N)nc4=O)O[C@@H]3COP(=O)(S)O[C@H]3C[C@H](n4cc(C)c(=O)[nH]c4=O)O[C@@H]3COP(=O)(S)O[C@H]3C[C@H](n4cc(C)c(=O)[nH]c4=O)O[C@@H]3COP(=O)(S)O[C@H]3C[C@H](n4ccc5c(=O)[nH]c(N)nc54)O[C@@H]3COP(=O)(S)O[C@H]3[C@@H](O)[C@H](n4ccc(N)nc4=O)O[C@@H]3COP(=O)(S)O[C@H]3C[C@H](n4cc(C)c(=O)[nH]c4=O)O[C@@H]3COP(=O)(S)O[C@H]3[C@@H](O)[C@H](n4cnc5c(=O)[nH]c(N)nc54)O[C@@H]3COP(=O)(S)O[C@H]3C[C@H](n4cc(C)c(=O)[nH]c4=O)O[C@@H]3COP(=O)(S)O[C@H]3[C@@H](O)[C@H](n4ccc(N)nc4=O)O[C@@H]3COP(=O)(S)O[C@H]3C[C@H](n4cc(C)c(=O)[nH]c4=O)O[C@@H]3CO)[C@@H](COP(=O)(S)O[C@H]3[C@@H](O)[C@H](n4ccc(N)nc4=O)O[C@@H]3COP(=O)(S)O[C@H]3C[C@H](n4cc(C)c(=O)[nH]c4=O)O[C@@H]3COP(=O)(S)O[C@H]3C[C@H](n4cc(C)c(=O)[nH]c4=O)O[C@@H]3COP(=O)(S)O[C@H]3C[C@H](n4ccc5c(=O)[nH]c(N)nc54)O[C@@H]3COP(=O)(S)O[C@H]3[C@@H](O)[C@H](n4ccc(N)nc4=O)O[C@@H]3COP(=O)(S)O[C@H]3C[C@H](n4cc(C)c(=O)[nH]c4=O)O[C@@H]3COP(=O)(S)O[C@H]3[C@@H](O)[C@H](n4cnc5c(=O)[nH]c(N)nc54)O[C@@H]3COP(=O)(S)O[C@H]3C[C@H](n4cc(C)c(=O)[nH]c4=O)O[C@@H]3COP(=O)(S)O[C@H]3[C@@H](O)[C@H](n4ccc(N)nc4=O)O[C@@H]3COP(=O)(S)O[C@H]3C[C@H](n4cc(C)c(=O)[nH]c4=O)O[C@@H]3CO)O2)c(=O)[nH]c1=O (stereo partly drawn) | Dose-dependent effect | Dose-dependent effect | 0.16 ng/mL | 0.58 ng/mL | 0.27 ng/mL | 0.11 ng/mL | 0.9 ng/mL | 1.57 ng/mL | 0.25 ng/mL
